# Shown are actives, neighbours in structure and some others; about 27% of the full set was active somewhere.
# CYP2C9 inhib: blockers of cytochrome P450 2C9 activity – biochemical, luminescence, ADME assay, primary screen; inhibition, % at 5 µM; P11712; AID 777, 2007; hit rate 20% among 96,000; CYP2C9 Supersomes, luciferin-H conversion;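 active = blocking of liver enzyme CYP2C9 beyond about 50% at 5 µM, limit read from the data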
# CYP2C19 activ: human CYP2C19 activators, primary screen, biochemical, luminescence; recombinant CYP2C19, luciferin-H EGE luminescence; stronger effect = higher value; 0 = fully inhibited enzyme, 1 = untreated enzyme; activation factor at 5 µM; 96,000 tested, under 10 active; AID 1025, 2008;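 active = activation factor of at least 2 at 5 µM in the primary screen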
# Target sequence (P33261 whole entry, looked up): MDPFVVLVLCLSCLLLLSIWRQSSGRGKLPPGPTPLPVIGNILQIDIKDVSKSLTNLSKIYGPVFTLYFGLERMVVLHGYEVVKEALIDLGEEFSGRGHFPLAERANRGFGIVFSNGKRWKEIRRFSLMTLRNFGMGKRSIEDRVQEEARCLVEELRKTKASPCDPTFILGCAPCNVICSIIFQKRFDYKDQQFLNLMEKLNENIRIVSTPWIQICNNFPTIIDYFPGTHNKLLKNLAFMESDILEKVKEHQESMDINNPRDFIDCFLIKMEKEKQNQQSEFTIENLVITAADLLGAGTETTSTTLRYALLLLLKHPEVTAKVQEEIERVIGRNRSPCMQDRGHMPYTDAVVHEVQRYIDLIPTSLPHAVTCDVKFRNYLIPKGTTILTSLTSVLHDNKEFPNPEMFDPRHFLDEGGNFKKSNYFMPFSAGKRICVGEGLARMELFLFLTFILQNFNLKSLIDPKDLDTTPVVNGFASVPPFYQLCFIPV
# CYP2C19 inhib: blockers of cytochrome P450 2C19 activity – biochemical, luminescence, ADME assay, primary screen | P33261 | CYP2C19 Supersomes, luciferin-H EGE luminescence, 30 min | inhibition, % at 5 µM | hit rate 21% among 96,000;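 active = CYP2C19 inhibition above a set limit at 5 µM in the primary screen, cut at about 50% in these data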
# Cav32 inh: Cav3.2 calcium influx blockers – cell-based, Fluo-4 calcium fluorescence, FDSS, MLSMR library, primary screen; Cav3.2-expressing cells; stronger effect = lower value; B-score at 10 µM; hit rate 4% among 100,000; AID 449739, 2010; Voltage-dependent T-type calcium channel subunit alpha-1H (Homo sapiens), O95180;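 active = single-dose well whose peak fluorescence ratio is a statistical outlier from its plate by either plate-standardised score or position-corrected B-score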
# CYP2C9 act: human CYP2C9 activators, primary screen, biochemical, luminescence; activation factor at 5 µM; recombinant CYP2C9, luciferin-H conversion; stronger effect = higher value; factor 1 = untreated enzyme, 0 = blocked; hit rate 1.4% among 96,000; Cytochrome P450 2C9 (Homo sapiens), P11712;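 active = activation factor of 2 or more for CYP2C9 at a 5 µM dose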
# Rev-RRE block: HIV-1 Rev-RRE binding inhibitors, primary screen, biochemical, FRET, protein-RNA interaction; P05866; Rev peptide-RRE RNA binding; inhibition, % at 8 µM; hit rate 0.79% among 97,000; AID 704, 2007;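 active = inhibition above the screen-wide mean plus 3 SD, cut at about 35% in these data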
#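 Probe or stimulus: fluorescein-Rev peptide as binding partner; assay system: Cy5-tagged RRE RNA duplex with fluorescein-tagged Rev peptide; timing: 5 min compound–RNA preincubation, then 15 min with peptide, 25 °C; medium: HEPES pH 7.5 buffer with KCl, MgCl2, NaCl and EDTA; signal: fluorescein-to-Cy5 FRET, 480 nm excitation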
# Hits are given with their value; - = inactive; . = not tested or not shown.
SMILES,CYP2C9 inhib,CYP2C19 activ,CYP2C19 inhib,Cav32 inh,CYP2C9 act,Rev-RRE block
CC(C)OC(=O)CCC1(C(=O)O)CCC(=O)NC1 (stereo not given),-,-,-,-,-,-
CN(C)S(=O)(=O)Oc1cccc(C(=O)Nc2ccccc2Cl)c1,52,-,52,-,-,-
Cc1ccccc1NC(=O)c1c(-c2ccccc2)noc1C,-,-,51.7,-,-,-
Cc1cc(C(=O)NCc2cccs2)n(-c2ccccc2)n1,59,-,-,-,-,-
CCOc1ccccc1NC(=O)c1ccc(S(=O)(=O)N(C)C)cc1,-,-,-,-,-,-
CCCCC(=O)Nc1cccc(-c2nnc(-c3ccccc3)o2)c1,75,-,52,-,-,-
Cc1cccc(OCCCC(=O)NCc2ccco2)c1,-,-,-,-,-,-
CCc1ccc2[nH]c(=O)c(CN(Cc3ccccc3OC)C(=O)Nc3ccccc3OC)cc2c1,93,-,-,-5.2,-,-
COc1cccc(-c2csc(N3CCN(C(=S)Nc4ccccc4Cl)CC3)n2)c1,64,-,73,-4.1,-,-
Cc1ccc(CC(=O)NCCCc2ccccc2)cc1,85,-,79,-,-,-
CCOc1ccc(N(CC(=O)NC2CCCCC2)C(=O)CNC(=O)c2ccco2)cc1,.,.,.,-,.,-
O=C(Nc1nc(-c2cccs2)cs1)c1ccc(S(=O)(=O)N2CCCCC2)cc1,60.1,-,-,-6.09,-,-
Cc1ccccc1NC(=O)CN1C(=O)COc2ccc(Cl)cc21,55,-,97,-,-,-
O=C1CC(N2CCN(c3ccccc3F)CC2)C(=O)N1c1ccc(F)cc1 (stereo not given),.,.,.,-,.,-
COc1cc2[nH]c(=O)n(CCCCCC(=O)N3CCN(c4ccccn4)CC3)c(=O)c2cc1OC,-,-,-,-,-,-
COC(=O)C1=NN(c2ccc(C)cc2)C2(S1)SC(C(C)=O)=C(C)N2c1ccccc1 (stereo not given),59,-,58,-,-,37
O=C(CSc1nnc(CN2CCOCC2)n1-c1ccccc1)Nc1ccc(Cl)cc1,.,.,.,-,.,-
COc1ccc(-n2c(Cc3cccn3C)nnc2SCC(=O)Nc2ccc(C(C)=O)cc2)cc1,-,-,-,-8.4,-,-
CCCC(=NCc1ccccc1)C1=C(O)C(C(=O)OC)C(C)(C)CC1=O (stereo not given),64,-,93,-,-,-
O=C(C1CCCCC1)N1CCN(c2ncccn2)CC1,-,-,-,-,-,-
CN(C)S(=O)(=O)Oc1ccsc1C(=O)Nc1cccc(Cl)c1Cl,72,-,84,-,-,-
O=C(NC1CCCC1)c1ccc(CS(=O)(=O)c2ccc(Br)cc2)o1,86,-,-,-,-,-
CCOCCCNc1nc2c(c(=O)[nH]c(=O)n2C)n1CCCc1ccccc1,-,-,-,-,-,-
O=C(c1cc(-c2ccco2)on1)N1CCN(C(c2ccccc2)c2ccccc2)CC1,-,-,-,-,-,-
COc1ccc(C(=O)O/N=C(\C)c2ccccc2)cc1,88,-,52,-,-,-
SMILES,CYP2C9 inhib,CYP2C19 activ,CYP2C19 inhib,Cav32 inh,CYP2C9 act,Rev-RRE block
COc1ccc(-c2nnc(SCC(=O)N3CCOCC3)o2)cc1,-,-,-,-,-,-
C(=C\c1ccccc1)/CSc1nnc(-c2ccccn2)n1Cc1ccco1,-,-,-,-5.47,-,-
Cc1cccc(-c2noc(CN(C(=O)CCc3ccccc3)C(C)C)n2)c1,-,-,-,-,-,-
O=C(Nc1ccc(Br)cc1)c1ccc(CSC2=NCCS2)cc1,-,-,-,-,-,-
FC(F)(F)c1cccc(Oc2cc(C(F)(F)F)nc(-c3ccccn3)n2)c1,-,-,-,-,-,-
c1ccc(C[n+]2csc3ccccc32)cc1,55,-,-,-,-,-
Cc1ccccc1OCC1CN(CN2CCOCC2)C(=O)O1 (stereo not given),-,-,-,-,-,-
Cn1c(=O)[nH]c(=O)c2c1nc(SCC(=O)O)n2CCc1ccccc1,-,-,-,-,-,-
COc1ccc(NC(=O)CN(c2ccc(C)cc2)S(=O)(=O)c2c(C)nn(C)c2C)cc1OC,-,-,-,-,-,-

# Compound activity (PubChem BioAssay)
